Test results reported in ChEMBL document CHEMBL4680236, “Design, synthesis and structure-activity relationships of novel 15-membered macrolides: Quinolone/quinoline-containing sidechains tethered to the C-6 position of azithromycin acylides” (Eur J Med Chem, 2020).
Converted amounts (≈) assume the structure as drawn.

Assays:
[1] = test system: Streptococcus pneumoniae; assay: Antibacterial activity against Erythromycin-susceptible Streptococcus pneumoniae ATCC 49619 assessed as reduction in microbial growth; type: functional
[2] = test system: Streptococcus pneumoniae; assay: Bactericidal activity against Erythromycin-susceptible Streptococcus pneumoniae ATCC 49619; type: functional
Outline: (§1)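 Bacteria were exposed to 1- to 8-fold MIC of the sample, then transferred to fresh medium without antibacterial. After further incubation, colonies were counted. MBC was taken as the lowest concentration giving a >3 log10 reduction in colony number.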

[3] = test system: Streptococcus pneumoniae; assay: Ratio of MBC to MIC against Erythromycin-susceptible Streptococcus pneumoniae ATCC 49619; type: functional
[4] = test system: Streptococcus pneumoniae; assay: Antibacterial activity against penicillin-susceptible Streptococcus pneumoniae PU09 harboring mef gene assessed as reduction in microbial growth; type: functional
[5] = test system: Streptococcus pneumoniae; assay: Bactericidal activity against penicillin-susceptible Streptococcus pneumoniae PU09 harboring mef gene; type: functional
Outline: (§2)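 Bacteria were exposed to 1- to 8-fold their MIC of test sample, then transferred to fresh culture medium without antibacterial compound and incubated for the required time. Colonies were then counted. MBC is the lowest concentration giving a reduction in colony number of >3 Log₁₀.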

[6] = test system: Streptococcus pneumoniae; assay: Ratio of MBC to MIC against penicillin-susceptible Streptococcus pneumoniae PU09; type: functional
[7] = test system: Streptococcus pneumoniae; assay: Antibacterial activity against MLSB-resistant Streptococcus pneumoniae 07P390 harboring ermB gene assessed as reduction in microbial growth; type: functional
[8] = test system: Streptococcus pneumoniae; assay: Bactericidal activity against MLSB-resistant Streptococcus pneumoniae 07P390 harboring ermB gene assessed as reduction in microbial growth; type: functional; outline: as §2
[9] = test system: Streptococcus pneumoniae; assay: Ratio of MBC to MIC against MLSB-resistant Streptococcus pneumoniae 07P390 harboring ermB; type: functional
[10] = test system: Staphylococcus aureus; assay: Antibacterial activity against MLSB/methicillin/ciprofloxacin-resistant Staphylococcus aureus PU32 harboring ermA gene assessed as reduction in microbial growth; type: functional
[11] = test system: Staphylococcus aureus; assay: Bactericidal activity against MLSB/methicillin/ciprofloxacin-resistant Staphylococcus aureus PU32 harboring ermA gene; type: functional; outline: as §2
[12] = test system: Staphylococcus aureus; assay: Antibacterial activity against MLSB/methicillin-resistant Staphylococcus aureus 15B196 assessed as reduction in microbial growth; type: functional
[13] = test system: Staphylococcus aureus; assay: Bactericidal activity against MLSB/methicillin-resistant Staphylococcus aureus 15B196; type: functional; outline: as §2
[14] = test system: Staphylococcus aureus; assay: Ratio of MBC to MIC against MLSB/methicillin-resistant Staphylococcus aureus 15B196; type: functional
[15] = test system: Haemophilus influenzae; assay: Antibacterial activity against azithromycin-susceptible Haemophilus influenzae ATCC 49247 assessed as reduction in microbial growth; type: functional
[16] = test system: Haemophilus influenzae; assay: Bactericidal activity against azithromycin-susceptible Haemophilus influenzae ATCC 49247; type: functional; outline: as §1
[17] = test system: Haemophilus influenzae; assay: Ratio of MBC to MIC against azithromycin-susceptible Haemophilus influenzae ATCC 49247; type: functional
[18] = test system: Streptococcus pyogenes; assay: Antibacterial activity against MLSB-resistant Streptococcus pyogenes 12-206 harboring ermA gene assessed as reduction in microbial growth; type: functional
[19] = test system: Streptococcus pyogenes; assay: Bactericidal activity against MLSB-resistant Streptococcus pyogenes 12-206 harboring ermA gene; type: functional; outline: as §2
[20] = test system: Streptococcus pyogenes; assay: Ratio of MBC to MIC against MLSB-resistant Streptococcus pyogenes 12-206 harboring ermA gene; type: functional
[21] = test system: Staphylococcus aureus; assay: Antibacterial activity against MLSB/methicillin/ciprofloxacin-resistant Staphylococcus aureus PU32 harboring ermA gene assessed as reduction in microbial growth relative to ciprofloxacin; type: functional
[22] = test system: Staphylococcus aureus; assay: Antibacterial activity against MLSB/methicillin-resistant Staphylococcus aureus 15B196 assessed as reduction in microbial growth relative to ciprofloxacin; type: functional
[23] = test system: Haemophilus influenzae; assay: Antibacterial activity against azithromycin-susceptible Haemophilus influenzae ATCC 49247 assessed as reduction in microbial growth relative to ciprofloxacin; type: functional
[24] = molecular target: DNA gyrase (Escherichia coli, UniProt P0AES4+P0AES6); assay: Inhibition of Escherichia coli DNA gyrase using relaxed DNA as substrate incubated for 15 mins by ethidium bromide-based agarose gel electrophoresis; type: protein-complex assay
Outline: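 Supercoiling assay with relaxed pBR322 (0.3 µg), made by treating negatively supercoiled pBR322 with E. coli topoisomerase I, and 1 unit E. coli gyrase. Buffer: 50 mM Tris-HCl pH 8.0, 10 mM MgCl2, 100 mM potassium glutamate, 10 mM DTT, 50 µg/mL BSA, 1 mM ATP. Run 37 °C, 15 min, stopped with 25 mM EDTA. IC50 in µM.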

[25] = molecular target: T1, DNA gyrase (Escherichia coli) (UniProt P0AES6+P0AES4); assay: Poison activity at Escherichia coli DNA gyrase assessed as stabilization of DNA cleavage complex by measuring linear plasmid DNA formation using supercoiled pBR322 incubated for 15 mins by electrophoresis relative to ciprofloxacin; type: protein-complex assay
Outline: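 Cleavage assay with 0.3 µg supercoiled pBR322 and 10 units E. coli gyrase. Buffer: 50 mM Tris-HCl pH 8.0, 10 mM MgCl2, 10 mM DTT, 50 µg/mL BSA, 1 mM ATP, 5 µg/mL tRNA; 37 °C, 15 min. Then 1% SDS for 5 min, then 25 mM EDTA plus 100 µg/mL proteinase K for 30 min. Phenol/chloroform extraction, then 1.2% agarose with ethidium bromide.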

[26] = test system: Escherichia coli; assay: Antibacterial activity against Escherichia coli BW25113 depletion of toIC efflux gene assessed as reduction in microbial growth; type: functional
[27] = test system: Escherichia coli; assay: Antibacterial activity against Escherichia coli JW5503-1 depletion of toIC efflux gene assessed as reduction in microbial growth; type: functional
[28] = test system: Escherichia coli; assay: Antibacterial activity against Escherichia coli JW5503-KanS depletion of toIC efflux gene assessed as reduction in microbial growth; type: functional
[29] = molecular target: T1, DNA gyrase (Escherichia coli); conditions: time 15.0 min
[30] = test system: Staphylococcus aureus; assay: Ratio of MBC to MIC against MLSB/methicillin/ciprofloxacin-resistant Staphylococcus aureus PU32 harboring ermA gene; type: functional

For CC[C@H]1OC(=O)[C@H](C)[C@@H](OC(=O)Cc2ccccn2)[C@H](C)[C@@H](O[C@@H]2O[C@H](C)C[C@H](N(C)C)[C@H]2O)[C@](C)(OC(=O)CCN2CCN(c3c(F)cc4c(=O)c(C(N)=O)cn(C5CC5)c4c3OC)CC2C)C[C@@H](C)CN(C)[C@H](C)[C@@H](O)[C@]1(C)O (stereo partly specified), the MIC [1] was 0.5 µg/mL, the MBC [2] was 1 µg/mL (≈ 0.878 µM) and the Ratio [3] was 2. It also gave an MIC [4] of 2 µg/mL, an MBC [5] of 8 µg/mL (≈ 7.03 µM) and a Ratio [6] of 4. For the same molecule, the MIC [7] was 8 µg/mL, the MBC [8] was 8 µg/mL and the Ratio [9] was 1. For the same molecule, the MIC [10] was 128 µg/mL, the MBC [11] was greater than 256 µg/mL and the MIC [12] was 8 µg/mL. It also gave an MBC [13] of 8 µg/mL (≈ 7.03 µM), a Ratio [14] of 1 and an MIC [15] of 0.5 µg/mL. The MBC [16] was 0.5 µg/mL (≈ 0.439 µM), the Ratio [17] was 1 and the MIC [18] was 8 µg/mL. The MBC [19] was greater than 64 µg/mL, the Ratio [20] was greater than 8 and the “fold change (FC)” value [21] was 0.14. For the same molecule, the “fold change (FC)” value [22] was 1.2, the “fold change (FC)” value [23] was 36 and the IC50 [24] was 9.6 µM. It also gave an Activity [25] of 71%, an MIC [26] of 2 µg/mL and an MIC [27] of 0.5 µg/mL. It also gave an MIC [28] of 0.5 µg/mL and an EC [29] of 18.2 µM.

In the case of CC[C@H]1OC(=O)[C@H](C)[C@@H](OC(=O)Cc2ccccn2)[C@H](C)[C@@H](O[C@@H]2O[C@H](C)C[C@H](N(C)C)[C@H]2O)[C@](C)(OC(=O)CCN2CCN(c3cc4c(cc3F)c(=O)c(C(=O)O)cn4C3CC3)CC2)C[C@@H](C)CN(C)[C@H](C)[C@@H](O)[C@]1(C)O, the MIC [1] is reported as 0.125 µg/mL, the MBC [2] is reported as 0.25 µg/mL (≈ 0.228 µM) and the Ratio [3] is reported as 2. It also gave an MIC [4] of 2 µg/mL, an MBC [5] of 4 µg/mL (≈ 3.65 µM) and a Ratio [6] of 2. It also gave an MIC [7] of 4 µg/mL, an MBC [8] of 32 µg/mL and a Ratio [9] of 8. The MIC [10] was 16 µg/mL, the MBC [11] was greater than 128 µg/mL and the Ratio [30] was greater than 8. The MIC [12] was 16 µg/mL, the MBC [13] was 128 µg/mL (≈ 117 µM) and the Ratio [14] was 8. It also gave an MIC [15] of 0.25 µg/mL, an MBC [16] of 0.25 µg/mL (≈ 0.228 µM) and a Ratio [17] of 1. The “fold change (FC)” value [21] was 0.076, the “fold change (FC)” value [22] was 9.7 and the “fold change (FC)” value [23] was 19. The IC50 [24] was 44.1 µM, the Activity [25] was 28% and the MIC [26] was 4 µg/mL. The MIC [27] was 1 µg/mL, the MIC [28] was 1 µg/mL and the EC [29] was 69.5 µM.
